ChEMBL document CHEMBL1127818, “Identification of L-tryptophan derivatives with potent and selective antagonist activity at the NK1 receptor” (J Med Chem, 1994)
pIC50: −log10 of the molar value.

Columns and labels:
Neuromedin-K receptor = biological target: T1, Neuromedin-K receptor (Homo sapiens, UniProt P29371); assay: Affinity to NK3 receptors assayed by displacement of [125I]-Bolton-Hunter labeled eledoisin radioligand
T1 sequence (P29371 whole entry): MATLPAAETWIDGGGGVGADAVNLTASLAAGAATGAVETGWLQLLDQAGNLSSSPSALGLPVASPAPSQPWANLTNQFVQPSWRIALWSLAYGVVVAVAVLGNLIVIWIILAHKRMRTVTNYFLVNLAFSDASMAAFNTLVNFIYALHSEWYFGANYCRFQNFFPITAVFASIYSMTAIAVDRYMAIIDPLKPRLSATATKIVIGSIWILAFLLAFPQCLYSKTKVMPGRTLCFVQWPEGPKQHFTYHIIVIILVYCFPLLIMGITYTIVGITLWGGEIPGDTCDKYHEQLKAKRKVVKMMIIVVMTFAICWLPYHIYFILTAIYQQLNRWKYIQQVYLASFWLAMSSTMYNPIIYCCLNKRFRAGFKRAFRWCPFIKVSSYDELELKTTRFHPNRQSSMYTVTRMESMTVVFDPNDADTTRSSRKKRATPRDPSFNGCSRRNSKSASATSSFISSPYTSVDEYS
Summary of the method: (§1)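 Cloned human NK2 or NK3 receptors stably expressed in CHO cells. Radioligand displacement with [125I]neurokinin A for NK2 and [125I]Bolton-Hunter labeled eledoisin for NK3; IC50 reported.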

Substance-K receptor = biological target: T2, Substance-K receptor (Homo sapiens, UniProt P21452); assay: Binding affinity to the NK2 receptor assayed by displacement of [125I]-Neurokinin A; summary of the method: as §1
T2 sequence (P21452 whole entry): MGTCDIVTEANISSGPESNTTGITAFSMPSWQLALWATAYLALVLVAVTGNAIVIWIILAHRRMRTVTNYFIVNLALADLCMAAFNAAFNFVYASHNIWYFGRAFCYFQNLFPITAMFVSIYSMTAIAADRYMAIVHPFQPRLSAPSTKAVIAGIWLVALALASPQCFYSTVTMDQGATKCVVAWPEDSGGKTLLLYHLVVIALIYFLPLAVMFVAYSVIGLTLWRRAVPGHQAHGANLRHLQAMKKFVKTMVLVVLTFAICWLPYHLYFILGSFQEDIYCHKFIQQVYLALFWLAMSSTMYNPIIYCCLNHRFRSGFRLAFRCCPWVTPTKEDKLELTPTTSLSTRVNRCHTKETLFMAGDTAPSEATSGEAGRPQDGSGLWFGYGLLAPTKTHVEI

Substance-P receptor = Substance-P receptor (Homo sapiens, UniProt P25103); assay: Binding affinity towards cloned neurokinin 1 receptor, based on the displacement of [125I]-labeled substance P
Cavia porcellus [1] = species: Cavia porcellus; assay: Inhibitory dose against substance P induced extravasation in the guinea pig; conditions: read-out: ID50
Cavia porcellus [2] = species: Cavia porcellus; assay: animal or person; conditions: po, read-out: Inhibition

Chain of Substance-P receptor (P25103 whole entry): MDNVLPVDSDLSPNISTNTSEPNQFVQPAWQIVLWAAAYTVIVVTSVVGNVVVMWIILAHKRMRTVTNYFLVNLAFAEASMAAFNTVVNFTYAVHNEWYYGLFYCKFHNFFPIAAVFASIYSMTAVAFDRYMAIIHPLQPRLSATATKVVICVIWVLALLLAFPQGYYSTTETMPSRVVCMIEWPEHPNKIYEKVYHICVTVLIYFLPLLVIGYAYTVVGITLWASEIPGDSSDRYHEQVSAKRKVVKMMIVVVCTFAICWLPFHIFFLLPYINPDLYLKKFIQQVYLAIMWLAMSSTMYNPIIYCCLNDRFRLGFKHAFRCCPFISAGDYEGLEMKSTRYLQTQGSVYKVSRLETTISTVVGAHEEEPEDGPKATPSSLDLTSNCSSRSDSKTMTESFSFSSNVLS

SMILES | pIC50 (Neuromedin-K receptor) | pIC50 (Substance-K receptor) | pIC50 (Substance-P receptor) | ED50 (Cavia porcellus [1]) [mg/kg] | inhibition in vivo at 30 mg/kg (Cavia porcellus [2]) [%]
CC(=O)N[C@@H](Cc1ccccc1)C(=O)OCc1cc(C)cc(C)c1 | < 5.30 | < 5.30 | 6.36 |  | 
O=C(N[C@@H](Cc1c[nH]c2ccccc12)C(=O)OCc1ccc(C(F)(F)F)cc1)c1ccccc1 | < 5.30 | < 5.30 | 5.67 |  | 
COC(=O)N[C@@H](Cc1c[nH]c2ccccc12)C(=O)OCc1cc(C)cc(C)c1 | < 5.30 | < 5.30 | 7.06 |  | 
Cc1cc(C)cc(COC(=O)[C@H](Cc2c[nH]c3ccccc23)N(C)C)c1 | < 5.30 | < 5.30 |  |  | 
CC(=O)N[C@@H](Cc1cccc2ccccc12)C(=O)OCc1cc(C)cc(C)c1 | < 5.30 | < 5.30 | 6.82 |  | 
CNC(=O)N[C@@H](Cc1c[nH]c2ccccc12)C(=O)OCc1cc(C)cc(C)c1 | < 5.30 | < 5.30 | 6.99 |  | 
O=C(N[C@@H](Cc1c[nH]c2ccccc12)C(=O)OCc1ccccc1Cl)c1ccccc1 | < 5.30 | < 5.30 |  |  | 
COc1cccc(COC(=O)[C@H](Cc2c[nH]c3ccccc23)NC(=O)c2ccccc2)c1 | < 5.30 | < 5.30 | 6.12 |  | 
COc1ccccc1COC(=O)[C@H](Cc1c[nH]c2ccccc12)NC(=O)OC(C)(C)C | < 5.30 | < 5.30 |  |  | 
Cc1cc(C)cc(COC(=O)[C@H](Cc2c[nH]c3ccccc23)NC(=O)OC(C)(C)C)c1 | < 5.30 | < 5.30 |  |  | 
O=C(N[C@@H](Cc1c[nH]c2ccccc12)C(=O)OCc1cccc(C(F)(F)F)c1)c1ccccc1 | < 5.30 | < 5.30 | 7.21 |  | 
CCN[C@@H](Cc1c[nH]c2ccccc12)C(=O)OCc1ccccc1 | < 5.30 | < 5.30 |  |  | 
Cc1cc(C)cc(COC(=O)[C@H](Cc2c[nH]c3ccccc23)NC(=O)c2ccccc2)c1 | < 5.30 | < 5.30 | 7.66 |  | 
N[C@@H](Cc1c[nH]c2ccccc12)C(=O)OCc1ccccc1 | < 5.30 | < 5.30 |  |  | 
Cc1cc(C)cc(COC(=O)[C@@H](N)Cc2c[nH]c3ccccc23)c1 | < 5.30 | < 5.30 |  |  | 
O=C(N[C@@H](Cc1c[nH]c2ccccc12)C(=O)OCc1ccc(Cl)cc1)c1ccccc1 | < 5.30 | < 5.30 | 6.61 |  | 
COc1ccccc1COC(=O)[C@H](Cc1c[nH]c2ccccc12)NC(=O)c1ccccc1 | < 5.30 | < 5.30 | < 7.00 |  | 
O=C(N[C@@H](Cc1c[nH]c2ccccc12)C(=O)OCc1cccc(Cl)c1)c1ccccc1 | < 5.30 | < 5.30 | 5.98 |  | 
CC(=O)N[C@@H](Cc1ccc2ccccc2c1)C(=O)OCc1cc(C)cc(C)c1 | < 5.30 | < 5.30 | 6.86 |  | 
O=C(N[C@@H](Cc1c[nH]c2ccccc12)C(=O)OCc1ccccc1C(F)(F)F)c1ccccc1 | < 5.30 | < 5.30 | 6.74 |  | 
Cc1cc(C)cc(COC(=O)[C@H](Cc2c[nH]c3ccccc23)[N+](C)(C)C)c1 | < 5.30 | < 5.30 |  |  | 
O=C(N[C@@H](Cc1c[nH]c2ccccc12)C(=O)OCc1cc(C(F)(F)F)cc(C(F)(F)F)c1)c1ccccc1 | < 5.30 | < 5.30 | 8.57 |  | 
COc1ccc(COC(=O)[C@H](Cc2c[nH]c3ccccc23)NC(=O)c2ccccc2)cc1 | < 5.30 | < 5.30 | 5.26 |  | 
CC(C)(C)OC(=O)N[C@@H](Cc1c[nH]c2ccccc12)C(=O)OCc1ccccc1 | < 5.30 | < 5.30 |  |  | 
CC(=O)N[C@@H](Cc1ccc(Cl)c(Cl)c1)C(=O)OCc1cc(C)cc(C)c1 (racemic) | < 5.30 | < 5.30 | 7.52 |  | 
CC(=O)N[C@@H](Cc1n[nH]c2ccccc12)C(=O)OCc1cc(C(F)(F)F)cc(C(F)(F)F)c1 (racemic) | < 5.30 | < 5.30 | 6.71 |  | 
CC(=O)N[C@@H](Cc1csc2ccccc12)C(=O)OCc1cc(C(F)(F)F)cc(C(F)(F)F)c1 (racemic) [L-709400] | < 5.30 | < 5.30 | 8.10 |  | 
Cc1cc(C)cc(COC(=O)C(Cc2c[nH]c3ccccc23)NC(=O)c2ccccc2)c1 (single isomer, unassigned) | < 5.30 | < 5.30 |  |  | 
CC(=O)N[C@@H](Cc1c[nH]c2ccccc12)C(=O)OCc1cc(C)cc(C)c1 [L-708568] | < 5.30 | < 5.30 |  |  | 
CC(=O)N[C@@H](Cc1c[nH]c2ccccc12)C(=O)OCc1cc(C(F)(F)F)cc(C(F)(F)F)c1 [L-732138] | < 5.30 | < 5.30 |  | 8 | 22
